How the values were obtained:
[1] = molecular target: T1, Prostaglandin E2 receptor EP3 subtype (Homo sapiens, UniProt P43115); assay: Binding affinity to EP3 receptor
T1 sequence (P43115 whole entry): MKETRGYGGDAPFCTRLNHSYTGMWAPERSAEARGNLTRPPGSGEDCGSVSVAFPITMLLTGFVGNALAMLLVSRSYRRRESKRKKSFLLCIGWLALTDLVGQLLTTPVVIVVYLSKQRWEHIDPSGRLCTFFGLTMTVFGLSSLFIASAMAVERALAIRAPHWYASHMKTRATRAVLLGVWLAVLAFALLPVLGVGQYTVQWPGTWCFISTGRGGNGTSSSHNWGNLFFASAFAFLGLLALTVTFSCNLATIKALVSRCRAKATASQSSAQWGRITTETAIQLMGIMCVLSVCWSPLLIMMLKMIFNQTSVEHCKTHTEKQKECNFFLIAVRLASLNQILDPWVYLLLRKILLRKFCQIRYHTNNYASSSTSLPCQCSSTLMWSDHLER

[2] = molecular target: Prostaglandin E2 receptor EP2 subtype (Homo sapiens, UniProt P43116); assay: Binding affinity to EP2 receptor
Prostaglandin E2 receptor EP2 subtype, sequence (P43116 whole entry): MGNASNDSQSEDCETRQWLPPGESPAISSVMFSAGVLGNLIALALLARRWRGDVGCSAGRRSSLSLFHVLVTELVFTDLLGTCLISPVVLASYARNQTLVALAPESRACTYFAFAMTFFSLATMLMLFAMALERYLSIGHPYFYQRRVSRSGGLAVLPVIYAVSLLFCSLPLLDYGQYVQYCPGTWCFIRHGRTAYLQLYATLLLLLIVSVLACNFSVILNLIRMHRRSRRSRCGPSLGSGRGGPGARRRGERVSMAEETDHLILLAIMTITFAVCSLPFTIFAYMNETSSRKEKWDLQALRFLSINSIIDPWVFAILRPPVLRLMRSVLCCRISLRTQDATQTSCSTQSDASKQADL

[3] = molecular target: Prostaglandin E2 receptor EP4 subtype (Homo sapiens, UniProt P35408); assay: Binding affinity to EP4 receptor
Prostaglandin E2 receptor EP4 subtype, sequence (P35408 whole entry): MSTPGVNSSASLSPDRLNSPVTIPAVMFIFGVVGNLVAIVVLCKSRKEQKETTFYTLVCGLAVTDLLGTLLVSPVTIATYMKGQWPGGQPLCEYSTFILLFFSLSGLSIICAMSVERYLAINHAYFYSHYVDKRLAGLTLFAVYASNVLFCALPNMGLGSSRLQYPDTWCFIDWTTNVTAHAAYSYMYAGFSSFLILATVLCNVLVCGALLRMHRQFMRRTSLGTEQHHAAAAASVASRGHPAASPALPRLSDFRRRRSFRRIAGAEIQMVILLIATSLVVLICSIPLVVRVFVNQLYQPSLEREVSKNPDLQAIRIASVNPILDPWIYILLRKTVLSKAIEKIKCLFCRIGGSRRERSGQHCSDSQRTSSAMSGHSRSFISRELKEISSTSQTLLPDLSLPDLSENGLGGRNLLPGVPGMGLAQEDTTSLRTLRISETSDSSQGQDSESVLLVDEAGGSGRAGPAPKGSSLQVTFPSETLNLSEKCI

[4] = molecular target: T2, Prostaglandin E2 receptor EP1 subtype (Homo sapiens, UniProt P34995); assay: Binding affinity to EP1 receptor
T2 sequence (P34995 whole entry): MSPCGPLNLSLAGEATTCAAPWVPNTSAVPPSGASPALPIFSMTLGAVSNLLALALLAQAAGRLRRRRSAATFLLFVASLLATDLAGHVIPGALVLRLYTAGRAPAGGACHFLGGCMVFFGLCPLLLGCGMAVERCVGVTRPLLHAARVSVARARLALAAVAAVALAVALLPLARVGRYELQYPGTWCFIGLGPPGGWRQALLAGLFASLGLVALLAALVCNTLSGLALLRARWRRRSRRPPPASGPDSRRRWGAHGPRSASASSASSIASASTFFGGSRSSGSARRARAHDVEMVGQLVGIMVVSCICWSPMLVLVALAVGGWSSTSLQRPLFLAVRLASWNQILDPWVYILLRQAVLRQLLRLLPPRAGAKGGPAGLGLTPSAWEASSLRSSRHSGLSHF

[5] = molecular target: T3, Prostaglandin E2 receptor EP3 subtype (Homo sapiens) (UniProt P43115); assay: Antagonistic activity at EP3 receptor assessed as inhibition of cAMP production in HEK EBNA cells; type: functional, cell-based; conditions: HEK293-EBNA, filed as antagonist
T3 sequence (whole entry): T1 sequence (P43115 whole entry)

[6] = Clearance in Sprague-Dawley rat at 10 mg/kg, po and 5 mg/kg, iv; type: ADME, organism-based; conditions: in vivo
[7] = molecular target: T4, Prostaglandin D2 receptor (Homo sapiens, UniProt Q13258); assay: Binding affinity to DP receptor
T4 sequence (Q13258 whole entry): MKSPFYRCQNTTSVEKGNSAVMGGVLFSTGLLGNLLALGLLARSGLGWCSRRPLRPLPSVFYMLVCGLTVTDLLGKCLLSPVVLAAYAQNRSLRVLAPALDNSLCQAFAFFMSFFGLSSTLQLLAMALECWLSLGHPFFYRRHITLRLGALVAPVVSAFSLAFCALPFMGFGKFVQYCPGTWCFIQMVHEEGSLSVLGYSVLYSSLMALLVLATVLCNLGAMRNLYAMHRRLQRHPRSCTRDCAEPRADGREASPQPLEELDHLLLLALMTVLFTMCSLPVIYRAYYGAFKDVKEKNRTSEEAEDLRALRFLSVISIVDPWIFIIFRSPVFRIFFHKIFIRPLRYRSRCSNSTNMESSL

Thromboxane A2 receptor = molecular target: T5, Thromboxane A2 receptor (Homo sapiens, UniProt P21731); assay: Binding affinity to TP receptor
T5 sequence (P21731 whole entry): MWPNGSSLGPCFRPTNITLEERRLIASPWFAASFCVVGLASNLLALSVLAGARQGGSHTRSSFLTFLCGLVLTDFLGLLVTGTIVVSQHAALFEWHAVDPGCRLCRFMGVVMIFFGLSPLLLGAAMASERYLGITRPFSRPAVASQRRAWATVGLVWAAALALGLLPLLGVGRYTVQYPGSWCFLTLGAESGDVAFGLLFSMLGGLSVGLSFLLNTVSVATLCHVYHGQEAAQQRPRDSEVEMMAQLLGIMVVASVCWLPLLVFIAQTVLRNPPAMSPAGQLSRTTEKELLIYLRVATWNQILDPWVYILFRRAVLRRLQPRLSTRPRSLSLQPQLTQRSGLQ

[8] = Half life in Sprague-Dawley rat at 10 mg/kg, po and 5 mg/kg, iv; type: ADME, organism-based; conditions: in vivo
Rattus norvegicus [9] = assay: Antiinflammatory activity against carrageenan-induced paw edema in po dosed rat; type: functional
[10] = Bioavailability in Sprague-Dawley rat at 10 mg/kg, po and 5 mg/kg, iv; type: ADME, organism-based; conditions: in vivo
[11] = Stability in rat hepatocytes after 3 hrs; type: ADME, cell-based, Hepatocyte; conditions: read-out: Stability
Summary of the method: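 Incubation with rat hepatocytes for 3 h; percentage of parent compound recovered intact.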

Rattus norvegicus [12] = assay: Effect on carrageenan-induced paw hyperalgesia in po dosed rat; type: functional
Prostacyclin receptor = Prostacyclin receptor (Homo sapiens, UniProt P43119); assay: Binding affinity to IP receptor
Prostacyclin receptor, sequence (P43119 whole entry): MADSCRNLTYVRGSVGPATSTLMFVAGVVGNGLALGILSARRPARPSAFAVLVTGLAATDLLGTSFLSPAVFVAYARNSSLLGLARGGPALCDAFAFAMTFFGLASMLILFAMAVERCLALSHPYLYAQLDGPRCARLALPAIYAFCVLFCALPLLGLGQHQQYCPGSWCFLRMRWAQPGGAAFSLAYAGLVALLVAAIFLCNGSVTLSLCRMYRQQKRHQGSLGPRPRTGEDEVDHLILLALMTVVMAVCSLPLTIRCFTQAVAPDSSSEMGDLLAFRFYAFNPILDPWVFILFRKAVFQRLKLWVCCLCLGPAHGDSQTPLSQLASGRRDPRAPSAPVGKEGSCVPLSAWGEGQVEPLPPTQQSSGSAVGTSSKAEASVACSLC

[13] = Cmax in Sprague-Dawley rat at 10 mg/kg, po and 5 mg/kg, iv after 30 mins; type: ADME, organism-based; conditions: in vivo
[14] = molecular target: Prostaglandin F2-alpha receptor (Homo sapiens, UniProt P43088); assay: Binding affinity to FP receptor
Prostaglandin F2-alpha receptor, sequence (P43088 whole entry): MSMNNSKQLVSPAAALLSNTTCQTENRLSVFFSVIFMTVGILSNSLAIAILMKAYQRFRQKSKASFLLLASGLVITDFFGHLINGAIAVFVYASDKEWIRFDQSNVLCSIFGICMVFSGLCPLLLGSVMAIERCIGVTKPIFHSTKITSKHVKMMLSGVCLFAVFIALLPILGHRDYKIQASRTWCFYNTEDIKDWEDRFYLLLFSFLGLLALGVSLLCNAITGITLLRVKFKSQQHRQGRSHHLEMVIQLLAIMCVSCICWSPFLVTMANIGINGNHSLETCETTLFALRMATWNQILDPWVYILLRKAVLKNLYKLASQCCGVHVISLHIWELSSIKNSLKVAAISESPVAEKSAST

Rattus norvegicus [15] = assay: Concentration in carrageenan-induced hyperalgesic rat at 10 mg/kg, po, 1 hr postdose; type: functional
Summary of the method: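 Young 100 g rats from the hyperalgesia model given 10 mg/kg po in 0.5% methocel as sodium salts; plasma concentration measured 1 h post-dosing, at the time hyperalgesia was assessed.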

[16] = molecular target: T1, Prostaglandin E2 receptor EP3 subtype; assay: Binding affinity to EP3 receptor in presence of HSA

| Compound | Ki [1] | Ki [2] | Ki [3] | Ki [4] | further results |
| --- | --- | --- | --- | --- | --- |
| COc1ccc(/C=C/Cc2ccccc2/C=C/C(=O)NS(=O)(=O)c2cccs2)cc1 | 0.0024 µM (antagonist) | 6.5 µM (antagonist) | 1 µM (antagonist) | 2.6 µM (antagonist) | – |
| Cc1ccc(OCc2ccccc2)c(C/C=C/c2ccccc2/C=C/C(=O)O)c1 | 0.009 µM (antagonist) | 0.86 µM (antagonist) | 2 µM (antagonist) | 19 µM | Kb [5]: 0.032 µM; clearance [6]: 10 mL/min; Ki [7]: > 0.5 µM; Ki (Thromboxane A2 receptor): > 0.5 µM; half-life [8]: 2 h; ED50 (Rattus norvegicus [9]): 0.9 mg/kg; bioavailability [10]: 97%; remaining at 3 h [11]: 8%; ED50 (Rattus norvegicus [12]): 20 mg/kg; Ki (Prostacyclin receptor): > 0.5 µM; Cmax [13]: 22 µM; Ki [14]: > 0.5 µM; Activity (Rattus norvegicus [15]): 0.24 µM |
| Cc1ccc(OCc2c(Cl)cccc2Cl)c(/C=C/Cc2ccccc2/C=C/C(=O)O)c1 | 0.003 µM (antagonist) | 5.4 µM (antagonist) | 0.62 µM (antagonist) | 6.7 µM (antagonist) | Kb [5]: 0.0058 µM; clearance [6]: 16 mL/min; Ki [7]: > 0.5 µM; Ki (Thromboxane A2 receptor): > 0.5 µM; half-life [8]: 2 h; ED50 (Rattus norvegicus [9]): 5.1 mg/kg; bioavailability [10]: 74%; ED50 (Rattus norvegicus [12]): 5.8 mg/kg; Ki (Prostacyclin receptor): > 0.5 µM; Cmax [13]: 25 µM; Ki [14]: > 0.5 µM; Activity (Rattus norvegicus [15]): 2.5 µM |
| COc1ccc(/C=C/Cc2ccccc2/C=C/C(=O)O)cc1 | 0.068 µM (antagonist) | 2.5 µM (antagonist) | 6.2 µM (antagonist) | > 100 µM | – |
| O=C(/C=C/c1ccccc1C/C=C/c1ccccc1)NS(=O)(=O)c1cccs1 | 0.005 µM (antagonist) | 8 µM (antagonist) | 1.5 µM (antagonist) | 8.5 µM (antagonist) | – |
| Cc1ccc(OCc2ccccc2)c(C/C=C/c2ccccc2/C=C/C(=O)NS(=O)(=O)c2cccs2)c1 | 0.01 µM (antagonist) | 2.1 µM (antagonist) | 0.96 µM (antagonist) | 2.3 µM (antagonist) | – |
| Cc1ccc(OCc2ccccc2)c(CCCc2ccccc2CCC(=O)NS(=O)(=O)c2cccs2)c1 | 0.056 µM (antagonist) | 1.6 µM (antagonist) | 1 µM (antagonist) | 6.7 µM (antagonist) | – |
| COc1cc(/C=C/Cc2ccccc2/C=C/C(=O)O)ccc1OCc1ccccc1 | 0.008 µM (antagonist) | 0.75 µM (antagonist) | 0.61 µM (antagonist) | > 20 µM | – |
| Cc1ccc(OCc2ccccc2)c(CCCc2ccccc2CCC(=O)O)c1 | 0.065 µM (antagonist) | 0.94 µM (antagonist) | 0.44 µM (antagonist) | 23 µM | – |
| COc1cc(/C=C/Cc2ccccc2/C=C/C(=O)NS(=O)(=O)c2cccs2)ccc1OCc1ccccc1 | 0.0016 µM (antagonist) | 8.7 µM (antagonist) | 0.84 µM (antagonist) | 1.5 µM (antagonist) | – |
| O=C(O)/C=C/c1ccccc1Cc1ccc2ccccc2c1 | 0.047 µM (antagonist) | – | 13 µM | > 100 µM | Ki [7]: > 0.5 µM; Ki (Thromboxane A2 receptor): > 0.5 µM; ED50 (Rattus norvegicus [12]): 30 mg/kg; Ki (Prostacyclin receptor): > 0.5 µM; Ki [16]: 0.4 µM (antagonist); Ki [14]: > 0.5 µM; Activity (Rattus norvegicus [15]): 5.4 µM |
| O=C(O)/C=C/c1ccccc1C/C=C/c1ccccc1 | 0.1 µM (antagonist) | 1.4 µM (antagonist) | 4.4 µM (antagonist) | > 100 µM | – |
| Cc1ccc(OCc2ccccc2)c(/C=C/Cc2ccccc2/C=C/C(=O)NS(=O)(=O)c2cccs2)c1 | 0.01 µM (antagonist) | 2.1 µM (antagonist) | 0.96 µM (antagonist) | 2.3 µM (antagonist) | – |
| O=C(/C=C/c1ccccc1/C=C/Cc1ccccc1)NS(=O)(=O)c1cccs1 | 0.005 µM (antagonist) | 8 µM (antagonist) | 1.5 µM (antagonist) | 8.5 µM (antagonist) | – |
| COc1cc(C/C=C/c2ccccc2/C=C/C(=O)NS(=O)(=O)c2cccs2)ccc1OCc1ccccc1 | 0.0016 µM (antagonist) | 8.7 µM (antagonist) | 0.84 µM (antagonist) | 1.5 µM (antagonist) | – |
| COc1ccc(C/C=C/c2ccccc2/C=C/C(=O)NS(=O)(=O)c2cccs2)cc1 | 0.0024 µM (antagonist) | 6.5 µM (antagonist) | 1 µM (antagonist) | 2.6 µM (antagonist) | – |
| O=C(/C=C/c1ccccc1Cc1ccc2cc(OCc3ccccc3)ccc2c1)NS(=O)(=O)c1cccs1 | 0.0006 µM (antagonist) | 8 µM (antagonist) | 1.1 µM (antagonist) | 3.2 µM (antagonist) | Ki [16]: 0.0024 µM (antagonist) |
| COc1ccc(Br)cc1S(=O)(=O)NC(=O)/C=C/c1ccccc1Cc1ccc2cc(OCc3ccccc3)ccc2c1 | 0.0009 µM (antagonist) | > 100 µM | 8 µM (antagonist) | > 100 µM | Kb [5]: 0.0007 µM; Ki [7]: > 0.5 µM; Ki (Thromboxane A2 receptor): > 0.5 µM; ED50 (Rattus norvegicus [12]): > 30 mg/kg; Ki (Prostacyclin receptor): > 0.5 µM; Ki [16]: 0.0007 µM (antagonist); Ki [14]: > 0.5 µM; Activity (Rattus norvegicus [15]): 8 µM |

From ChEMBL document CHEMBL1139690, “Comparison between two classes of selective EP(3) antagonists and their biological activities” (Bioorg Med Chem Lett, 2006)
